{
  "source": "ChEMBL document CHEMBL1949528",
  "about": "“New inhibitor of 3-phosphoinositide dependent protein kinase-1 identified from virtual screening” (Bioorg Med Chem Lett, 2012)",
  "key": {"[1]": {"target": "T1, 3-phosphoinositide-dependent protein kinase 1 (Homo sapiens, UniProt O15530)", "T1 sequence (O15530 whole entry)": "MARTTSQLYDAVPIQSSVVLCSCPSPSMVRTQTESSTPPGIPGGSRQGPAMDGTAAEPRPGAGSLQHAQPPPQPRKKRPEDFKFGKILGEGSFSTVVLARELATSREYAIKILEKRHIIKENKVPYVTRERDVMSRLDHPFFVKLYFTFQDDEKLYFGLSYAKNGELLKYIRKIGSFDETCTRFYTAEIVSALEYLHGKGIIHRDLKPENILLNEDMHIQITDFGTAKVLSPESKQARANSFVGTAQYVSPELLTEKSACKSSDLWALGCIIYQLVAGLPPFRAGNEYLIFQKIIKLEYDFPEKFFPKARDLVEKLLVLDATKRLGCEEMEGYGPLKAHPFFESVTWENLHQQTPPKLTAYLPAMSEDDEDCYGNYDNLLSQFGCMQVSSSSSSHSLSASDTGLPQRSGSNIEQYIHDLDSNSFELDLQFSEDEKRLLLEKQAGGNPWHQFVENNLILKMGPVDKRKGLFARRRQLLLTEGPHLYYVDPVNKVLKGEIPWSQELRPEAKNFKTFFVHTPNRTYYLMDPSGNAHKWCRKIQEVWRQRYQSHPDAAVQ", "assay": "Inhibition of recombinant PDK1 using P2925 peptide as substrate by fluorescence polarization assay", "how_it_was_run": "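A fluorescence polarization kit assay. Recombinant PDK1 phosphorylates the substrate peptide with DMSO or inhibitor present. The phosphopeptide formed competes with a fluorescein-labeled phosphopeptide tracer for an anti-phosphothreonine antibody, and polarization is then read on a plate reader. A standard reference inhibitor was run alongside.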"}, "[2]": {"system": "PC-3", "assay": "Growth inhibition of human PC3 cells after 48 hrs by sulforhodamine B assay", "assay_type": "functional", "conditions": "PC-3, 48 h", "how_it_was_run": "(§1)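 Run in the NCI-DTP 60-cell-line screen. Cells were exposed for 48 h to at least five 10-fold dilutions (0.01 to 100 μM). Cell growth was estimated by sulforhodamine B protein staining. Percentage growth at each level was taken from absorbances at time zero (Tz), of the untreated control (C) and of treated cells (Ti), as [(Ti-Tz)/(C-Tz)]*100.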"}, "[3]": {"system": "LOX IMVI", "assay": "Growth inhibition of human LOXIMVI cells after 48 hrs by sulforhodamine B assay", "assay_type": "functional", "how_it_was_run": "as §1"}, "[4]": {"system": "U-251", "assay": "Growth inhibition of human U251 cells after 48 hrs by sulforhodamine B assay", "assay_type": "functional", "conditions": "U-251, 48 h", "how_it_was_run": "as §1"}, "[5]": {"system": "Hs-578T", "assay": "Growth inhibition of human Hs578T cells after 48 hrs by sulforhodamine B assay", "assay_type": "functional", "how_it_was_run": "as §1"}, "[6]": {"system": "RPMI-8226", "assay": "Growth inhibition of human RPMI8226 cells after 48 hrs by sulforhodamine B assay", "assay_type": "functional", "conditions": "RPMI-8226, 48 h", "how_it_was_run": "as §1"}, "[7]": {"system": "RXF 393", "assay": "Growth inhibition of human RXF393 cells after 48 hrs by sulforhodamine B assay", "assay_type": "functional", "conditions": "RXF 393, 48 h", "how_it_was_run": "as §1"}, "[8]": {"system": "HOP-92", "assay": "Growth inhibition of human HOP92 cells after 48 hrs by sulforhodamine B assay", "assay_type": "functional", "conditions": "HOP-92, 48 h", "how_it_was_run": "as §1"}, "[9]": {"system": "SF-295", "assay": "Growth inhibition of human SF295 cells after 48 hrs by sulforhodamine B assay", "assay_type": "functional", "conditions": "SF-295, 48 h", "how_it_was_run": "as §1"}, "[10]": {"system": "OVCAR-3", "assay": "Growth inhibition of human OVCAR3 cells after 48 hrs by sulforhodamine B assay", "assay_type": "functional", "conditions": "OVCAR-3, 48 h", "how_it_was_run": "as §1"}, "[11]": {"system": "DU-145", "assay": "Growth inhibition of human DU145 cells after 48 hrs by sulforhodamine B assay", "assay_type": "functional", "conditions": "DU-145, 48 h", "how_it_was_run": "as §1"}, "[12]": {"system": "SF-268", "assay": "Growth inhibition of human SF268 cells after 48 hrs by sulforhodamine B assay", "assay_type": "functional", "conditions": "SF-268, 48 h", "how_it_was_run": "as §1"}, "[13]": {"system": "KM12", "assay": "Growth inhibition of human KM12 cells after 48 hrs by sulforhodamine B assay", "assay_type": "functional", "conditions": "KM12, 48 h", "how_it_was_run": "as §1"}, "[14]": {"system": "Hs-578T", "assay": "Growth inhibition of human Hs578T cells at 10 uM after 48 hrs by sulforhodamine B assay", "assay_type": "functional", "conditions": "read-out: GI", "how_it_was_run": "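A single-concentration NCI-DTP test at 10 μM, run two times. After 48 h exposure, growth was read by sulforhodamine B staining and expressed as percentage growth, [(Ti-Tz)/(C-Tz)]*100, against time-zero and untreated-control absorbances. Growth inhibition is reported as 100 minus percentage growth.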"}},
  "data": [
    {"compound": "CCOC(=O)c1ccc(Nc2cc(C)nc(Nc3ccc(C(=O)OCC)cc3)n2)cc1", "values": [
      {"measurement": "IC50", "setting": "[1]", "value": 0.2, "unit": "µM"},
      {"measurement": "GI50", "setting": "[2]", "value": 6.02, "unit": "µM"},
      {"measurement": "GI50", "setting": "[3]", "value": 7.24, "unit": "µM"},
      {"measurement": "GI50", "setting": "[4]", "value": 9.88, "unit": "µM"},
      {"measurement": "GI50", "setting": "[5]", "value": "< 10", "unit": "µM"},
      {"measurement": "GI50", "setting": "[6]", "value": 3.54, "unit": "µM"},
      {"measurement": "GI50", "setting": "[7]", "value": 5.05, "unit": "µM"},
      {"measurement": "GI50", "setting": "[8]", "value": 3.25, "unit": "µM"},
      {"measurement": "GI50", "setting": "[9]", "value": 8.64, "unit": "µM"},
      {"measurement": "GI50", "setting": "[10]", "value": 2.02, "unit": "µM"},
      {"measurement": "GI50", "setting": "[11]", "value": 5.39, "unit": "µM"},
      {"measurement": "GI50", "setting": "[12]", "value": 3.8, "unit": "µM"},
      {"measurement": "GI50", "setting": "[13]", "value": 3.62, "unit": "µM"},
      {"measurement": "inhibition of growth at 10 µM", "setting": "[14]", "value": 67, "unit": "%"}
    ]}
  ]
}
